Source: ChEMBL document CHEMBL4261518, “Side chain-functionalized aniline-derived ursolic acid derivatives as multidrug resistance reversers that block the nuclear factor-kappa B (NF-κB) pathway and cell proliferation” (Medchemcomm, 2017)

Legend:
HepG2 = assay: Cytotoxicity against human HepG2 cells after 48 hrs by MTT assay; type: functional, cell-based; details: HepG2, 48 h
How it was run: (§1)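 Cells grown overnight in DMEM + 10% FBS at 37 °C under 5% CO2, then given a range of compound concentrations for 48 h. MTT added for about 4 h, medium replaced by DMSO, absorbance read at 570/630 nm. IC50 reported as mean ± SD of five independent experiments.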

[1] = Inhibition of TNFalpha-induced NF-kB (unknown origin) activation expressed in human NCI-H460 cells after 7 hrs by luciferase reporter gene assay; type: cell-based; details: NCI-H460, 7 h
How it was run: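 NCI-H460 cells transiently co-transfected with pNF-κB-Luc reporter and pSV-β-galactosidase internal control by lipofectamine. Medium changed after 6 h, then 6 h further culture. TNF-α (15 ng ml–1) plus compound given together for 7 h. Luciferase ratio to TNF-α-only cells, corrected for non-TNF background and viability. IC50 from sigmoidal variable-slope fit.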

MGC-803 = assay: Cytotoxicity against human MGC803 cells after 48 hrs by MTT assay; type: functional, cell-based; details: MGC-803, 48 h; how it was run: as §1
[2] = Cytotoxicity against human SPCA2 cells after 48 hrs by MTT assay; type: functional, cell-based; details: SPCA2, 48 h; how it was run: as §1
NCI-H460 [3] = assay: Cytotoxicity against human NCI-H460 cells harboring pNF-kB-Luc assessed as reduction in cell viability after 7 hrs by MTT assay relative to control; set-up: concentration or dose not given beside the values; details: nci-h460, 7 h
NCI-H460 [4] = assay: Cytotoxicity against human NCI-H460 cells after 48 hrs by MTT assay; type: functional, cell-based; details: NCI-H460, 48 h; how it was run: as §1
L02 = assay: Cytotoxicity against human HL7702 cells after 48 hrs by MTT assay; type: cell-based; details: L02, 48 h; how it was run: as §1
A549 = assay: Cytotoxicity against human A549 cells after 48 hrs by MTT assay; type: functional, cell-based; details: A549, 48 h; how it was run: as §1
[5] = Resistant factor, ratio of IC50 for human HepG2/DOX cells to IC50 for human HepG2 cells; type: functional
[6] = Cytotoxicity against human HepG2/DOX cells after 48 hrs by MTT assay; type: functional, cell-based; how it was run: as §1
[7] = Cytotoxicity against human NCI-H460/DOX cells after 48 hrs by MTT assay; type: functional, cell-based; details: NCI-H460, 48 h; how it was run: as §1
[8] = Resistant factor, ratio of IC50 for human NCI-H460/DOX cells to IC50 for human NCI-H460 cells; type: functional
T-24 = assay: Cytotoxicity against human T24 cells after 48 hrs by MTT assay; type: functional, cell-based; details: T-24, 48 h; how it was run: as §1

Row | SMILES | IC50 (HepG2) [µM] | IC50 [1] [µM] | IC50 (MGC-803) [µM] | IC50 [2] [µM] | Activity (NCI-H460 [3]) [%] | IC50 (NCI-H460 [4]) [µM] | IC50 (L02) [µM] | IC50 (A549) [µM] | Ratio IC50 [5] | IC50 [6] [µM] | IC50 [7] [µM] | Ratio IC50 [8] | IC50 (T-24) [µM]
1 | C[C@H]1[C@H](C)CC[C@]2(C(=O)Nc3ccccc3)CC[C@]3(C)C(=CC[C@@H]4[C@@]5(C)CCC(=O)C(C)(C)[C@@H]5CC[C@]43C)[C@H]12 | 18.1 | 7.13 | 15.1 | 13.5 | < 5 | 12.9 | > 50 | 16.3 | 2.02 | 36.7 | 25.7 | 1.99 | 13.6
2 | COc1ccc(NC(=O)[C@]23CC[C@@H](C)[C@H](C)[C@H]2C2=CC[C@@H]4[C@@]5(C)CC[C@H](OC(C)=O)C(C)(C)[C@@H]5CC[C@@]4(C)[C@]2(C)CC3)cc1OC | – | 10.1 | 27.8 | 12.9 | < 5 | 11.9 | > 50 | 22.9 | – | – | – | – | 24.7
3 | C[C@H]1[C@H](C)CC[C@]2(C(=O)N3CCN(C)CC3)CC[C@]3(C)C(=CC[C@@H]4[C@@]5(C)CCC(=O)C(C)(C)[C@@H]5CC[C@]43C)[C@H]12 | – | 15.5 | 25.6 | 22.4 | < 5 | 19.2 | > 50 | 23.4 | – | – | – | – | 27.2
4 | COc1ccc(NC(=O)[C@]23CC[C@@H](C)[C@H](C)[C@H]2C2=CC[C@@H]4[C@@]5(C)CCC(=O)C(C)(C)[C@@H]5CC[C@@]4(C)[C@]2(C)CC3)cc1 | – | > 20 | 29.7 | 21.1 | < 5 | 28.1 | > 50 | 39.9 | – | – | – | – | 32.5
5 | Cc1ccc(NC(=O)[C@]23CC[C@@H](C)[C@H](C)[C@H]2C2=CC[C@@H]4[C@@]5(C)CCC(=O)C(C)(C)[C@@H]5CC[C@@]4(C)[C@]2(C)CC3)cc1C | – | 15.2 | 21.4 | 22.5 | < 5 | 19.4 | > 50 | 20.9 | – | – | – | – | 24.6
6 | Cc1ccccc1NC(=O)COC(=O)[C@]12CC[C@@H](C)[C@H](C)[C@H]1C1=CC[C@@H]3[C@@]4(C)CCC(=O)C(C)(C)[C@@H]4CC[C@@]3(C)[C@]1(C)CC2 | – | 16.2 | 16.2 | 18.7 | < 5 | 14 | > 50 | 16.2 | – | – | – | – | 17.8
7 | COc1ccc(NC(=O)[C@]23CC[C@@H](C)[C@H](C)[C@H]2C2=CC[C@@H]4[C@@]5(C)CCC(=O)C(C)(C)[C@@H]5CC[C@@]4(C)[C@]2(C)CC3)cc1OC | – | > 20 | 32.5 | 28.4 | < 5 | 30.2 | > 50 | 38.7 | – | – | – | – | 37.3
8 | COc1cccc(NC(=O)COC(=O)[C@]23CC[C@@H](C)[C@H](C)[C@H]2C2=CC[C@@H]4[C@@]5(C)CCC(=O)C(C)(C)[C@@H]5CC[C@@]4(C)[C@]2(C)CC3)c1 | – | – | > 50 | > 50 | – | > 50 | > 50 | > 50 | – | – | – | – | > 50
9 | Cc1cccc(NC(=O)COC(=O)[C@]23CC[C@@H](C)[C@H](C)[C@H]2C2=CC[C@@H]4[C@@]5(C)CCC(=O)C(C)(C)[C@@H]5CC[C@@]4(C)[C@]2(C)CC3)c1 | – | – | > 50 | > 50 | – | > 50 | > 50 | > 50 | – | – | – | – | > 50
10 | COc1cc(NC(=O)COC(=O)[C@]23CC[C@@H](C)[C@H](C)[C@H]2C2=CC[C@@H]4[C@@]5(C)CCC(=O)C(C)(C)[C@@H]5CC[C@@]4(C)[C@]2(C)CC3)cc(OC)c1OC | – | > 20 | 38.7 | 27.9 | < 5 | 39.6 | > 50 | 35.8 | – | – | – | – | 37.8
11 | COc1ccc(NC(=O)COC(=O)[C@]23CC[C@@H](C)[C@H](C)[C@H]2C2=CC[C@@H]4[C@@]5(C)CCC(=O)C(C)(C)[C@@H]5CC[C@@]4(C)[C@]2(C)CC3)cc1OC | – | > 20 | 38.2 | 18.9 | < 5 | 22.8 | > 50 | 35.2 | – | – | – | – | 27.7
12 | C[C@H]1[C@H](C)CC[C@]2(C(=O)O)CC[C@]3(C)C(=CC[C@@H]4[C@@]5(C)CC[C@H](O)C(C)(C)[C@@H]5CC[C@]43C)[C@H]12 [URSOLIC ACID] | – | > 20 | 27.6 | 30.2 | < 5 | 32.2 | > 50 | – | – | – | – | – | –
13 | CC(=O)O[C@H]1CC[C@]2(C)[C@H]3CC=C4[C@@H]5[C@@H](C)[C@H](C)CC[C@]5(C(=O)Nc5cccc(C)c5)CC[C@@]4(C)[C@]3(C)CC[C@H]2C1(C)C | – | – | > 50 | > 50 | – | > 50 | > 50 | > 50 | – | – | – | – | > 50
14 | COc1ccc(NC(=O)COC(=O)[C@]23CC[C@@H](C)[C@H](C)[C@H]2C2=CC[C@@H]4[C@@]5(C)CCC(=O)C(C)(C)[C@@H]5CC[C@@]4(C)[C@]2(C)CC3)cc1 | – | 16 | 27.9 | 19.4 | < 5 | 17.6 | > 50 | 24.6 | – | – | – | – | 26.2
15 | COc1cccc(NC(=O)[C@]23CC[C@@H](C)[C@H](C)[C@H]2C2=CC[C@@H]4[C@@]5(C)CC[C@H](OC(C)=O)C(C)(C)[C@@H]5CC[C@@]4(C)[C@]2(C)CC3)c1 | – | – | > 50 | > 50 | – | > 50 | > 50 | > 50 | – | – | – | – | > 50
16 | COc1cccc2c1C(=O)c1c(O)c3c(c(O)c1C2=O)C[C@@](O)(C(=O)CO)C[C@@H]3O[C@H]1C[C@H](N)[C@H](O)[C@H](C)O1 [DOXORUBICIN] | 6.91 | – | – | – | – | – | – | – | – | > 50 | > 50 | – | –
17 | Cc1cccc(NC(=O)[C@]23CC[C@@H](C)[C@H](C)[C@H]2C2=CC[C@@H]4[C@@]5(C)CCC(=O)C(C)(C)[C@@H]5CC[C@@]4(C)[C@]2(C)CC3)c1 | – | – | > 50 | > 50 | – | > 50 | > 50 | > 50 | – | – | – | – | > 50
18 | COc1cc(NC(=O)[C@]23CC[C@@H](C)[C@H](C)[C@H]2C2=CC[C@@H]4[C@@]5(C)CC[C@H](OC(C)=O)C(C)(C)[C@@H]5CC[C@@]4(C)[C@]2(C)CC3)cc(OC)c1OC | – | 14.8 | 37.2 | 28.7 | < 5 | 21.1 | > 50 | 36.5 | – | – | – | – | 30.5
19 | CC[C@@]1(O)C(=O)OCc2c1cc1n(c2=O)Cc2cc3cc(O)ccc3nc2-1 [HYDROXYCAMPTOTHECIN] | – | – | – | 12.6 | – | 16.6 | 12.8 | 2.75 | – | – | – | – | –
20 | C[C@H]1[C@H](C)CC[C@]2(C(=O)OCC(=O)Nc3ccccc3)CC[C@]3(C)C(=CC[C@@H]4[C@@]5(C)CCC(=O)C(C)(C)[C@@H]5CC[C@]43C)[C@H]12 | 24.2 | 10.3 | 16.1 | 16.3 | < 5 | 13.8 | > 50 | 14.1 | – | > 50 | 26.6 | 1.94 | 16
21 | COc1cc(NC(=O)[C@]23CC[C@@H](C)[C@H](C)[C@H]2C2=CC[C@@H]4[C@@]5(C)CCC(=O)C(C)(C)[C@@H]5CC[C@@]4(C)[C@]2(C)CC3)cc(OC)c1OC | – | > 20 | 40.1 | 29.9 | < 5 | 34.3 | > 50 | 41.2 | – | – | – | – | 39.8
22 | CC(=O)O[C@H]1CC[C@]2(C)[C@H]3CC=C4[C@@H]5[C@@H](C)[C@H](C)CC[C@]5(C(=O)N5CCN(C)CC5)CC[C@@]4(C)[C@]3(C)CC[C@H]2C1(C)C | 27 | 4.8 | 21.6 | 29.2 | < 5 | 21.2 | > 50 | 24.2 | – | > 50 | 49.7 | 2.35 | 25.4
